# Results published in ChEMBL document CHEMBL4689842, “EUbOPEN Chemogenomics Library wave 1” (2021).
# Values joined by “and” are separate entries in the source; they are usually repeats but may differ in a detail not shown here. Equal entries are not always repeated.
# Tested on: Fibroblast
# Assay: Multiplex assay against human fibroblast
# Type: toxicity, cell-based
# Procedure, shortened: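 Hoechst33342, BioTracker Green Microtubule Cytoskeleton Dye, MitoTracker Red and Annexin V Alexa Fluor 680 were added to live cells at seeding, and imaging on a CQ1 microscope at 37°C and 5% CO2 followed compound addition. Gating by CellPathfinder machine learning separated cells into Hoechst high-intensity objects or normal cells, then normal cells into healthy, pyknosed or fragmented nuclei, then pyknosed cells into mitotic or apoptotic. Per cents of healthy-nucleus cells are reported for the tubulin, mitochondrial-mass and membrane-permeability phenotypes.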
# [1] = 12 h, 1 µM, compound concentration 1 uM, replicate 1
# [2] = 12 h, 1 µM, compound concentration 1 uM, replicate 2
# [3] = 12 h, 10 µM, compound concentration 10 uM, replicate 1
# [4] = 12 h, 10 µM, compound concentration 10 uM, replicate 2
# [5] = 24 h, 1 µM, compound concentration 1 uM, replicate 1
# [6] = 24 h, 1 µM, compound concentration 1 uM, replicate 2
# [7] = 24 h, 10 µM, compound concentration 10 uM, replicate 1
# [8] = 24 h, 10 µM, compound concentration 10 uM, replicate 2
# [9] = 48 h, 1 µM, compound concentration 1 uM, replicate 1
# [10] = 48 h, 1 µM, compound concentration 1 uM, replicate 2
# [11] = 48 h, 10 µM, compound concentration 10 uM, replicate 1
# [12] = 48 h, 10 µM, compound concentration 10 uM, replicate 2
structure (smiles),measurement,setting,value
C=CC(=O)Nc1cccc(Sc2nc(Nc3ccc(N4CCN(C)CC4)cc3)ncc2Cl)c1,Population Apoptotic (%),[1],35%
same,Population Fragmented Nuclei (%),[1],28%
same,Population Healthy Nuclei (%),[1],17%
same,Population Hoechst High Intensity Objects (%),[1],13%
same,Population Membrane Permeable-Phenotype (%),[1],5%
same,Population Mitochondria Different-Phenotype (%),[1],50%
same,Population Mitotic Cells (%),[1],65%
same,Population Normal (%),[1],86%
same,Population Pyknosed Nuclei (%),[1],53%
same,Population Tubulin-Different-Phenotype (%),[1],50%
same,Total Cell Count,[1],130
same,Population Apoptotic (%),[2],69%
same,Population Fragmented Nuclei (%),[2],48%
same,Population Healthy Nuclei (%),[2],6%
same,Population Hoechst High Intensity Objects (%),[2],20%
same,Population Membrane Permeable-Phenotype (%),[2],0%
same,Population Mitochondria Different-Phenotype (%),[2],33%
same,Population Mitotic Cells (%),[2],30%
same,Population Normal (%),[2],79%
same,Population Pyknosed Nuclei (%),[2],46%
same,Population Tubulin-Different-Phenotype (%),[2],66%
same,Total Cell Count,[2],63
same,Population Apoptotic (%),[3],79%
same,Population Fragmented Nuclei (%),[3],34%
same,Population Healthy Nuclei (%),[3],49%
same,Population Hoechst High Intensity Objects (%),[3],15%
same,Population Membrane Permeable-Phenotype (%),[3],6%
same,Population Mitochondria Different-Phenotype (%),[3],5%
same,Population Mitotic Cells (%),[3],20%
same,Population Normal (%),[3],84%
same,Population Pyknosed Nuclei (%),[3],15%
same,Population Tubulin-Different-Phenotype (%),[3],9%
same,Total Cell Count,[3],290
same,Population Apoptotic (%),[4],100%
same,Population Fragmented Nuclei (%),[4],62%
same,Population Healthy Nuclei (%),[4],36%
same,Population Hoechst High Intensity Objects (%),[4],33%
same,Population Membrane Permeable-Phenotype (%),[4],7%
same,Population Mitochondria Different-Phenotype (%),[4],7%
same,Population Mitotic Cells (%),[4],0%
same,Population Normal (%),[4],66%
same,Population Pyknosed Nuclei (%),[4],1%
same,Population Tubulin-Different-Phenotype (%),[4],25%
same,Total Cell Count,[4],116
same,Population Apoptotic (%),[5],74%
same,Population Fragmented Nuclei (%),[5],53%
same,Population Healthy Nuclei (%),[5],6%
same,Population Hoechst High Intensity Objects (%),[5],7%
same,Population Mitochondria Different-Phenotype (%),[5],57%
same,Population Mitotic Cells (%),[5],25%
same,Population Normal (%),[5],92%
same,Population Pyknosed Nuclei (%),[5],40%
same,Population Tubulin-Different-Phenotype (%),[5],71%
same,Total Cell Count,[5],126
same,Population Apoptotic (%),[6],90%
same,Population Fragmented Nuclei (%),[6],70%
same,Population Healthy Nuclei (%),[6],5%
same,Population Hoechst High Intensity Objects (%),[6],23%
same,Population Membrane Permeable-Phenotype (%),[6],0%
same,Population Mitochondria Different-Phenotype (%),[6],0%
same,Population Mitotic Cells (%),[6],10%
same,Population Normal (%),[6],76%
same,Population Pyknosed Nuclei (%),[6],25%
same,Population Tubulin-Different-Phenotype (%),[6],50%
same,Total Cell Count,[6],52
same,Population Apoptotic (%),[7],80%
same,Population Fragmented Nuclei (%),[7],34%
same,Population Healthy Nuclei (%),[7],50%
same,Population Hoechst High Intensity Objects (%),[7],17%
same,Population Membrane Permeable-Phenotype (%),[7],5%
same,Population Mitochondria Different-Phenotype (%),[7],5%
same,Population Mitotic Cells (%),[7],20%
same,Population Normal (%),[7],82%
same,Population Pyknosed Nuclei (%),[7],14%
same,Population Tubulin-Different-Phenotype (%),[7],11%
same,Total Cell Count,[7],285
same,Population Apoptotic (%),[8],0%
same,Population Fragmented Nuclei (%),[8],65%
same,Population Healthy Nuclei (%),[8],34%
same,Population Hoechst High Intensity Objects (%),[8],34%
same,Population Membrane Permeable-Phenotype (%),[8],20%
same,Population Mitochondria Different-Phenotype (%),[8],4%
same,Population Mitotic Cells (%),[8],0%
same,Population Normal (%),[8],65%
same,Population Pyknosed Nuclei (%),[8],0%
same,Population Tubulin-Different-Phenotype (%),[8],16%
same,Total Cell Count,[8],111
CC(C)Oc1ccccc1C(=O)Nc1ccccc1C(=O)Nc1cccc(S(=O)(=O)C(F)(F)F)c1,Population Apoptotic (%),[1],75%
same,Population Fragmented Nuclei (%),[1],23%
same,Population Healthy Nuclei (%),[1],49%
same,Population Hoechst High Intensity Objects (%),[1],14%
same,Population Membrane Permeable-Phenotype (%),[1],16%
same,Population Mitochondria Different-Phenotype (%),[1],22%
same,Population Mitotic Cells (%),[1],25%
same,Population Normal (%),[1],85%
same,Population Pyknosed Nuclei (%),[1],26%
same,Population Tubulin-Different-Phenotype (%),[1],62%
same,Total Cell Count,[1],158
same,Population Apoptotic (%),[2],33%
same,Population Fragmented Nuclei (%),[2],20%
same,Population Healthy Nuclei (%),[2],74%
same,Population Hoechst High Intensity Objects (%),[2],5%
same,Population Membrane Permeable-Phenotype (%),[2],10%
same,Population Mitochondria Different-Phenotype (%),[2],45%
same,Population Mitotic Cells (%),[2],66%
same,Population Normal (%),[2],94%
same,Population Pyknosed Nuclei (%),[2],6%
same,Population Tubulin-Different-Phenotype (%),[2],37%
same,Total Cell Count,[2],62
same,Population Apoptotic (%),[3],61%
same,Population Fragmented Nuclei (%),[3],39%
same,Population Healthy Nuclei (%),[3],34%
same,Population Hoechst High Intensity Objects (%),[3],11%
same,Population Membrane Permeable-Phenotype (%),[3],35%
same,Population Mitochondria Different-Phenotype (%),[3],47%
same,Population Mitotic Cells (%),[3],38%
same,Population Normal (%),[3],88%
same,Population Pyknosed Nuclei (%),[3],25%
same,Population Tubulin-Different-Phenotype (%),[3],23%
same,Total Cell Count,[3],137
same,Population Apoptotic (%),[4],90%
same,Population Fragmented Nuclei (%),[4],17%
same,Population Healthy Nuclei (%),[4],71%
same,Population Hoechst High Intensity Objects (%),[4],4%
same,Population Membrane Permeable-Phenotype (%),[4],97%
same,Population Mitochondria Different-Phenotype (%),[4],92%
same,Population Mitotic Cells (%),[4],10%
same,Population Normal (%),[4],96%
same,Population Pyknosed Nuclei (%),[4],10%
same,Population Tubulin-Different-Phenotype (%),[4],100%
same,Total Cell Count,[4],53
same,Population Apoptotic (%),[5],61%
same,Population Fragmented Nuclei (%),[5],25%
same,Population Healthy Nuclei (%),[5],51%
same,Population Hoechst High Intensity Objects (%),[5],11%
same,Population Membrane Permeable-Phenotype (%),[5],10%
same,Population Mitochondria Different-Phenotype (%),[5],22%
same,Population Mitotic Cells (%),[5],38%
same,Population Normal (%),[5],88%
same,Population Pyknosed Nuclei (%),[5],22%
same,Population Tubulin-Different-Phenotype (%),[5],65%
same,Total Cell Count,[5],168
same,Population Apoptotic (%),[6],33%
same,Population Fragmented Nuclei (%),[6],21%
same,Population Healthy Nuclei (%),[6],66%
same,Population Hoechst High Intensity Objects (%),[6],7%
same,Population Membrane Permeable-Phenotype (%),[6],11%
same,Population Mitochondria Different-Phenotype (%),[6],58%
same,Population Mitotic Cells (%),[6],66%
same,Population Normal (%),[6],92%
same,Population Pyknosed Nuclei (%),[6],11%
same,Population Tubulin-Different-Phenotype (%),[6],35%
same,Total Cell Count,[6],57
same,Population Apoptotic (%),[7],79%
same,Population Fragmented Nuclei (%),[7],40%
same,Population Healthy Nuclei (%),[7],37%
same,Population Hoechst High Intensity Objects (%),[7],12%
same,Population Membrane Permeable-Phenotype (%),[7],21%
same,Population Mitochondria Different-Phenotype (%),[7],71%
same,Population Mitotic Cells (%),[7],20%
same,Population Normal (%),[7],87%
same,Population Pyknosed Nuclei (%),[7],21%
same,Population Tubulin-Different-Phenotype (%),[7],23%
same,Total Cell Count,[7],127
same,Population Apoptotic (%),[8],100%
same,Population Fragmented Nuclei (%),[8],17%
same,Population Healthy Nuclei (%),[8],56%
same,Population Hoechst High Intensity Objects (%),[8],11%
same,Population Membrane Permeable-Phenotype (%),[8],91%
same,Population Mitochondria Different-Phenotype (%),[8],94%
same,Population Mitotic Cells (%),[8],0%
same,Population Normal (%),[8],88%
same,Population Pyknosed Nuclei (%),[8],27%
same,Population Tubulin-Different-Phenotype (%),[8],98%
same,Total Cell Count,[8],55
same,Population Apoptotic (%),[9],70%
same,Population Fragmented Nuclei (%),[9],30%
same,Population Healthy Nuclei (%),[9],57%
same,Population Hoechst High Intensity Objects (%),[9],14%
same,Population Membrane Permeable-Phenotype (%),[9],14%
same,Population Mitochondria Different-Phenotype (%),[9],13%
same,Population Mitotic Cells (%),[9],29%
same,Population Normal (%),[9],85%
same,Population Pyknosed Nuclei (%),[9],12%
same,Population Tubulin-Different-Phenotype (%),[9],49%
same,Total Cell Count,[9],163
same,Population Apoptotic (%),[10],60%
same,Population Fragmented Nuclei (%),[10],29%
same,Population Healthy Nuclei (%),[10],67%
same,Population Hoechst High Intensity Objects (%),[10],7%
same,Population Membrane Permeable-Phenotype (%),[10],4%
same,Population Mitochondria Different-Phenotype (%),[10],1%
same,Population Mitotic Cells (%),[10],40%
same,Population Normal (%),[10],92%
same,Population Pyknosed Nuclei (%),[10],3%
same,Population Tubulin-Different-Phenotype (%),[10],55%
same,Total Cell Count,[10],154
same,Population Apoptotic (%),[11],78%
same,Population Fragmented Nuclei (%),[11],69%
same,Population Healthy Nuclei (%),[11],24%
same,Population Hoechst High Intensity Objects (%),[11],10%
same,Population Membrane Permeable-Phenotype (%),[11],14%
same,Population Mitochondria Different-Phenotype (%),[11],46%
same,Population Mitotic Cells (%),[11],21%
same,Population Normal (%),[11],89%
same,Population Pyknosed Nuclei (%),[11],6%
same,Population Tubulin-Different-Phenotype (%),[11],48%
same,Total Cell Count,[11],232
same,Population Apoptotic (%),[12],50%
same,Population Fragmented Nuclei (%),[12],66%
same,Population Healthy Nuclei (%),[12],29%
same,Population Hoechst High Intensity Objects (%),[12],9%
same,Population Membrane Permeable-Phenotype (%),[12],21%
same,Population Mitochondria Different-Phenotype (%),[12],65%
same,Population Mitotic Cells (%),[12],50%
same,Population Normal (%),[12],90%
same,Population Pyknosed Nuclei (%),[12],3%
same,Population Tubulin-Different-Phenotype (%),[12],55%
same,Total Cell Count,[12],175
Cc1cc(C)c(-n2ccn3nc(-c4cccnc4)cc23)cc1NC(=O)c1cc(C#N)cc(S(F)(F)(F)(F)F)c1 [BAY-826],Population Apoptotic (%),[1],67% and 71%
same,Population Fragmented Nuclei (%),[1],37% and 21%
same,Population Healthy Nuclei (%),[1],48% and 63%
same,Population Hoechst High Intensity Objects (%),[1],11% and 19%
same,Population Mitochondria Different-Phenotype (%),[1],3% and 8%
same,Population Mitotic Cells (%),[1],32% and 28%
same,Population Normal (%),[1],88% and 80%
same,Population Pyknosed Nuclei (%),[1],14% and 15%
same,Total Cell Count,[1],241 and 313
same,Population Apoptotic (%),[2],50% and 91%
same,Population Fragmented Nuclei (%),[2],55% and 58%
same,Population Healthy Nuclei (%),[2],37% and 19%
same,Population Hoechst High Intensity Objects (%),[2],23% and 34%
same,Population Membrane Permeable-Phenotype (%),[2],20% and 36%
same,Population Normal (%),[2],76% and 65%
same,Population Pyknosed Nuclei (%),[2],7% and 21%
same,Population Tubulin-Different-Phenotype (%),[2],30% and 54%
same,Total Cell Count,[2],71 and 85
same,Population Apoptotic (%),[5],52% and 37%
same,Population Fragmented Nuclei (%),[5],23% and 21%
same,Population Healthy Nuclei (%),[5],54% and 63%
same,Population Hoechst High Intensity Objects (%),[5],12% and 18%
same,Population Mitochondria Different-Phenotype (%),[5],8% and 4%
same,Population Mitotic Cells (%),[5],47% and 62%
same,Population Normal (%),[5],87% and 81%
same,Population Pyknosed Nuclei (%),[5],21% and 14%
same,Total Cell Count,[5],231 and 326
same,Population Fragmented Nuclei (%),[6],54% and 59%
same,Population Healthy Nuclei (%),[6],35% and 19%
same,Population Hoechst High Intensity Objects (%),[6],36% and 28%
same,Population Normal (%),[6],64% and 71%
same,Population Pyknosed Nuclei (%),[6],10% and 20%
same,Population Tubulin-Different-Phenotype (%),[6],29% and 58%
same,Total Cell Count,[6],75 and 87
